Hits are enriched below; roughly 5.3% of the tested compounds scored in any of these assays.
CSC inhib – blocks cancer stem cells; 300,000 tested, 1.1% active; inhibition, % at 7.5 µM; cancer stem cell-like cells viability, luminescence; in the data active = inhibition above about 75%; inconclusive = no clear call, values can overlap the other calls; tested in HMLE shEcad cells
Mdm2 MdmX PPI – human Mdm2/MdmX binding inhibition | O15151+Q00987 | SaOS-2 split-luciferase Mdm2/MdmX complementation, luminescence | inhibition, % at 8 µM | 330,000 tested, 3% active | AID 485346;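 active = inhibition of at least 50% at 8 µM in the primary screen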
Target sequence (O15151 whole entry, looked up): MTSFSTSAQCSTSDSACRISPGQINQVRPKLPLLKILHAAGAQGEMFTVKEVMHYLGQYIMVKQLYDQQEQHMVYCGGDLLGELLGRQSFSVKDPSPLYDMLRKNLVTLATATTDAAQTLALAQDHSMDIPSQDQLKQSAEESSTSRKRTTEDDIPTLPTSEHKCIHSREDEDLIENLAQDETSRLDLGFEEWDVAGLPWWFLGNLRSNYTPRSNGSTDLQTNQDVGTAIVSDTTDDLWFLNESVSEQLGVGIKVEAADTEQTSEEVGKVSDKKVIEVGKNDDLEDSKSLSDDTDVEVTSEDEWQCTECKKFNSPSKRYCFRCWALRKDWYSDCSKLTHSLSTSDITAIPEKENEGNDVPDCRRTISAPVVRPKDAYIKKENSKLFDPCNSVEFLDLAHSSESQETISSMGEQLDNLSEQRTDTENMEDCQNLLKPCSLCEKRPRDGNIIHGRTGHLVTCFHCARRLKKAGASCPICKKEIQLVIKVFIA
Target sequence (Q00987 whole entry, looked up): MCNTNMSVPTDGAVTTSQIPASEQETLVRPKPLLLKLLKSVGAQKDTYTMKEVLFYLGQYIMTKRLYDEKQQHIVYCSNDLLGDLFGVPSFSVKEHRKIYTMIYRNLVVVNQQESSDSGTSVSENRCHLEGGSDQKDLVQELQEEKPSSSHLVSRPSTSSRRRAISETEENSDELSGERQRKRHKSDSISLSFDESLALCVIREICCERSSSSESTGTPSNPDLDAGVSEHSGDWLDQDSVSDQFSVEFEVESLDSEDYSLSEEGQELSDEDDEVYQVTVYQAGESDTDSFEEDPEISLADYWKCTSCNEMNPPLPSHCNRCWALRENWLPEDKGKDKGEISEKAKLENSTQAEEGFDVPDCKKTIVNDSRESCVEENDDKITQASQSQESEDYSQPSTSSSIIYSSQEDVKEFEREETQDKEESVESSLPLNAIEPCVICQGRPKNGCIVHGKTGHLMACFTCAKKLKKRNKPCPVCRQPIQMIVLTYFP
Calb FLC – C. albicans growth modulation with fluconazole. 300,000 tested, 0.57% active. C. albicans CaCi-2 (fluconazole-resistant clinical isolate) + fluconazole, Alamar Blue growth, 48 h. growth inhibition, % (no concentration beside the values). AID 1979;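 active = growth inhibition above about 58% in most replicates, limit read from the data, passing the limit was not always enough; inconclusive = exactly half the replicates above a set limit; inactive = most replicates below a set limit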;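 also: all wells also contain fluconazole at 8 µg/ml as a sub-toxic cotreatment; 0% = median of DMSO wells and 100% = median of geldanamycin control wells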
Beta cell apopt – beta cell apoptosis inhibition; AID 435005; 300,000 tested, 0.8% active; protection from apoptosis, % (no concentration beside the values); INS-1E cytokine-induced death, ATP luminescence, 48 h; percent of positive-control rescue, neutral wells zero;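 active = Every replicate reaches about 75%, or at least half do and their mean reaches it too, limit read from the data; inconclusive = At least half of replicates reach the limit but their mean does not; inactive = Under half of replicates reach the limit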;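 also: 0% = cytokine-treated negative control wells and 100% = positive control rescue; higher means more ATP so stronger rescue from cytokine killing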
NALP3 yeast inh – blocks the NALP3 inflammasome reconstituted in yeast; 330,000 tested, 0.39% active; inhibition, % at 10 µM; Yeast reconstituted NLRP3/ASC/caspase-1, beta-gal luminescence, 24 h;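 active = inhibition of 50% or more; inactive = inhibition below 50%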;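 also: plate controls were induced DMSO wells for no effect and uninduced yeast grown without galactose for full effect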
T cruzi repl – blocks replication of Trypanosoma cruzi | T. cruzi beta-gal in NIH3T3, luminescence, 90 h | 300,000 tested, 1.4% active | AID 1885 | inhibition, % (no concentration beside the values);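 active = mean inhibition across valid replicates above about 55%, limit read from the data; inconclusive = mean below that limit but half or more replicates reach it; inactive = mean below it, under half of replicates reach it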;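 also: signal also drops with host cell toxicity which is not excluded here; 0% = plate median of DMSO wells and 100% = zero luminescence signal; higher percent means less beta-gal luminescence so fewer parasites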
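Read-out: Parasite load inhibition, % | Test system: Mouse NIH/3T3 fibroblasts infected with β-gal-expressing T. cruzi Tulahuen C4 | Amount: 5,000 cells/well | Medium: DMEM, 2% fetal bovine serum | Signal: GalScreen β-gal luminescence, detergent lysis, 60 min | Timing: 3 h attach, ≥90 h co-culture | Also added: Tulahuen C4 trypomastigotes, 5000/well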
* = called active by the depositor; u = inconclusive; x = not tested or not shown.

SMILES	CSC inhib	Mdm2 MdmX PPI	Calb FLC	Beta cell apopt	NALP3 yeast inh	T cruzi repl
Cc1cc(=O)oc2cc(OC(C)C(=O)NC3(C#N)CCCCC3)ccc12 (stereo not given)	x	33	x	-3	16	x
c1ccc(N(c2ccccc2)c2nc(N3CCCC3)nc(-n3ccnc3)n2)cc1	101*	28	3	24	20	57*
CC(C)(C)N1CCC1CN (stereo not given)	x	12	x	x	0	x
CN1/C(=C\C=N\NC(=O)c2ccc(O)cc2)C(C)(C)c2ccccc21	8	28	1	113*	5	17
CC1CCCCC1NC(=O)c1ccc(S(=O)(=O)NCc2ccco2)cc1 (stereo not given)	-10	-7	3	-1	-1	-19
Cc1ccc(NCc2ccc(C)s2)cc1	-2	-7	1	-22	26	71*
O=c1[nH]c(-c2ccccn2)nc(C(F)(F)F)c1Br	20	35	108*	30	10	66*
O=C1c2ccccc2C(=O)N1CCN1CCCCC1	-6	-7	6	-3	-3	-17
CNC(=O)c1ccc(S(=O)(=O)c2ccc(Cl)cc2)c(NC(C)=O)c1	x	10	-3	x	17	5
COCCSc1nnc(NC(=O)CCS(=O)(=O)c2ccccc2)s1	21	31	88*	-11	15	-33
Clc1ccc(OCCCNCc2ccccc2)c2ccccc12	110*	40	17	28	32	40
CC(=O)Nc1ccc2[nH]c(C)cc(=O)c2c1	-7	5	-5	-7	2	-8
CSc1nc(Cl)c(C#N)c(-c2ccc(C)cc2)n1	11	11	81*	3	2	0
O=[N+]([O-])c1cnn(-c2nc(-c3ccccc3)cc(C(F)(F)F)n2)c1	-9	42	-1	-5	-5	-9
CSCSC1=C(C#N)C(c2ccc(Cl)cc2)C(C(C)=O)=C(C)N1 (stereo not given)	9	12	x	27	8	x
NC(=O)Cn1cc(/C=N\NS(=O)(=O)c2cccc([N+](=O)[O-])c2)c2ccccc21	-6	7	-2	-2	3	-3
COc1cccc(NC(=O)Nc2nc(SC)ns2)c1	17	-66	-18	x	10	-14
Cc1cc(NC(=O)CSCC(=O)Nc2nc3ccc(F)cc3s2)no1	-23	-24	x	-3	11	x
COc1ccc(CC(=O)Nc2ccc(-c3cn4ccccc4n3)cc2)cc1	13	-13	-1	9	4	16
Cn1cc(/C=C/c2cc[n+](C)cc2)c2cc(F)ccc21	-8	x	u	69	x	48
CC1CCN(C(=O)Cn2c3ccccc3c3nc4n(c(=O)c32)CCS4)CC1	-5	14	91*	4	6	-9
COc1ccc(C(=O)NCCNc2ccc([N+](=O)[O-])cc2)cc1	-2	-18	3	-4	18	9
O=C1COc2ccc(C(=O)COC(=O)c3ccccc3F)cc2N1	-17	30	x	1	2	x
CCOc1ccc(NC(=O)CSc2ccc(-c3ccccn3)nn2)cc1	-6	24	2	6	-6	26
Cc1ccc(NC(=O)c2ccc(OCc3c(C)noc3C)cc2)c(C)c1	4	20	x	5	23	x
SMILES	CSC inhib	Mdm2 MdmX PPI	Calb FLC	Beta cell apopt	NALP3 yeast inh	T cruzi repl
CSc1nsc(SCC(=O)NCc2ccccc2)n1	-4	24	17	-3	23	-21
C[n+]1ccc(/C=C/c2c[nH]c3ccc(F)cc23)cc1	11	48	42	58	1	u
c1ccc(-c2sc3ccccc3c2-c2ccc(OCCN3CCOCC3)cc2)cc1	86*	7	x	-8	23	x
O=C(CCN1C(=O)/C(=C/c2cccs2)SC1=S)Nc1ccc(C(=O)O)c(O)c1	1	13	-1	5	8	-14
COc1ccc(N(C(=O)CCl)C(C(=O)NCCc2ccccc2)c2cccs2)cc1Cl (stereo not given)	109*	x	-34	98*	x	63*
COc1ccc(NC(=O)Nc2nc3ccccc3s2)cc1	23	-78	-18	-3	19	14
CCOC(=O)N1CCN(S(=O)(=O)c2ccc(C(=O)N(CCCN(C)C)c3nc4c(C)c(C)ccc4s3)cc2)CC1	-5	35	-6	x	13	49
Nc1ccccc1N=Cc1ccc(-c2cccc(Cl)c2)o1	77*	-19	4	8	45	43
O=C(O)CCC(=O)N1CCN(S(=O)(=O)c2ccc3ccccc3c2)CC1	-15	11	1	x	-2	-2
Cc1cc(C)cc(NC(=O)N2CCCC2C(=O)NCc2ccco2)c1 (stereo not given)	-8	22	8	-3	0	2
CCN(CC)S(=O)(=O)c1ccc(C)c(NC(=O)Cn2cnc3cc([N+](=O)[O-])ccc3c2=O)c1	4	-6	-6	0	14	85*
Fc1ccc2nc(Nc3nc4c(F)cc(F)cc4s3)sc2c1	49	x	-10	90*	x	-21
Cc1ccc(-n2c(O)c(C=Nc3ccccc3-c3n[nH]c(=S)[nH]c3=O)c3ccccc3c2=O)cc1C	x	19	100*	x	23	22
COc1ccc(NCc2nc3ccccc3n2CCOc2ccccc2)cc1	-7	-8	-19	-13	28	69*
CCOc1ccccc1CNC(=O)CCCC(=O)n1nc(C)c2ccccc21	2	-17	-16	-1	3	4
CC(C)CN1CCCC(N2CCN(c3cccc(Cl)c3)CC2)C1 (stereo not given)	55	-9	9	x	10	65*
CCOc1ccccc1N(C(=O)Nc1ccc(Cl)cc1)C1=NCCS1	84*	-9	x	3	-12	2
CCCCN(C)S(=O)(=O)c1ccc(C(=O)Nc2nnc(-c3ccco3)o2)cc1	27	31	98*	-3	1	29
COc1cc(NC(C)CCCN)c2ncccc2c1 (stereo not given)	105*	34	5	121*	26	33
Cn1c(-c2c(N)n(C3CCCC3)c3nc4ccccc4nc23)nc2ccccc21	68	48	31	1	7	73*
